# KCNK3 inh: human KCNK3 channel inhibition, primary screen; O14649; CHO-KCNK3 thallium flux, FluxOR fluorescence; active compounds read low; B-score at 10 µM; hit rate 0.84% among 340,000; AID 602410;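 active = B-score under library mean minus 4 SD, starting fluorescence ratio at most library mean plus 5 SD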;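 also: more negative B-score means stronger inhibition of thallium flux through KCNK3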
# KCNQ1 act: potentiators or activators of human KCNQ1 potassium channel; P51787; CHO-K1 KCNQ1, thallium flux FluxOR fluorescence; active compounds read high; B-score at 10 µM; hit rate 0.35% among 310,000; AID 2648;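 active = fluorescence ratio B-score, a plate-corrected score, at least three library SD, with initial intensity B-score within 5 SD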
#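 Doses: Single concentration per compound, DMSO matched to controls | Test system: KCNQ1-transfected CHO-K1 cells | Timing: 90 min dye loading and 20 min compound exposure, both at room temperature | Measured by: Kinetic FluxOR thallium fluorescence, 10-s 1-Hz baseline, 110-s post-stimulus read | Medium: Assay buffer with matched DMSO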
# KCNQ1 block: blocks the human KCNQ1 potassium channel. CHO-K1 KCNQ1, FluxOR thallium flux fluorescence; active compounds read high. P51787. B-score at 10 µM. hit rate 1.3% among 310,000;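 active = compounds whose thallium flux B-score, printed positive for inhibition, exceeds three library SD while starting fluorescence stays within three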;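 also: channel opened by potassium depolarization with thallium stimulus after 20 min compound exposure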
# hERG rescue: compounds protecting human hERG from proarrhythmic drug block; Q12809; CHO-hERG, FluxOR thallium flux, dofetilide IC70 present; activation (rescue from dofetilide block), less the hit threshold, % at 10 µM; hit rate 0.51% among 310,000;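 active = activation above the mean of controls blocked by dofetilide plus 5 SD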;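 also: thallium influx through hERG after potassium depolarization seen as dye fluorescence rise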
# KCNK9 inh: human KCNK9 channel inhibition. Q9NPC2. HEK293 KCNK9, FluxOR thallium flux fluorescence; active compounds read low. B-score at 10 µM. hit rate 1.2% among 310,000. AID 488922;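 active = ratio B-score over 3 SD below the library mean, with starting fluorescence within 5 SD of its mean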;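 also: negative B-score means less thallium flux so channel inhibition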
# KCNK9 block conf: human KCNK9 inhibitor confirmation. shares compounds with KCNK9 inh. HEK293 KCNK9 cells, FluxOR thallium flux fluorescence. inhibition, % at 10 µM. hit rate 43% among 4,900;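 active = thallium signal inhibited by more than 5 SD of the compound-free buffer control wells, on both duplicate plates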
# Kir2-1 spec: mouse Kir2.1 off-target activity of KCNK9 modulators; Kir2.1 cells, FluxOR thallium flux fluorescence; inhibition, % at 10 µM; hit rate 4% among 4,900; AID 492993; shares compounds with KCNK9 inh;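 active = thallium signal drop more than 5 SD beyond the mean of the no-compound control wells, seen in both duplicate plates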;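 also: signal is fluorescence rise after thallium addition divided by baseline fluorescence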
# Target sequence (P35561 whole entry, looked up): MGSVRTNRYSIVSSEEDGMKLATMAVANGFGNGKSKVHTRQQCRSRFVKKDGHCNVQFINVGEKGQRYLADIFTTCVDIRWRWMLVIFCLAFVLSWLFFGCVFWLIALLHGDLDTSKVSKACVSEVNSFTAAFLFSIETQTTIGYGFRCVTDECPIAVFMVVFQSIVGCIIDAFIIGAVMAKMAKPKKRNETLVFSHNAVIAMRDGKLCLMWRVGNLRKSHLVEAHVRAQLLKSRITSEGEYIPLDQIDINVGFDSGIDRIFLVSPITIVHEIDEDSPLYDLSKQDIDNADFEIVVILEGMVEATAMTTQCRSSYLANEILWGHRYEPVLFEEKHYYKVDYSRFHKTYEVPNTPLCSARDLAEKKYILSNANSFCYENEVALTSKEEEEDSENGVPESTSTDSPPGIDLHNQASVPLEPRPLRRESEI
# KCNK9 uninduced: second check of KCNK9 modulator effects in non-induced HEK293 cells | AID 492997 | FluxOR thallium flux | shares compounds with KCNK9 inh | inhibition, % at 10 µM | hit rate 40% among 4,900;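 active = thallium signal drop beyond 5 SD of the untreated control mean, on both duplicate plates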
# Numbers stand for hits; 0 = inactive; - = not tested or not shown. Shown are actives, neighbours in structure and some others; about 3.1% of the full set was active somewhere.
SMILES,KCNK3 inh,KCNQ1 act,KCNQ1 block,hERG rescue,KCNK9 inh,KCNK9 block conf,Kir2-1 spec,KCNK9 uninduced
Cc1cc(C)n2nc(C(=O)NNC(=O)c3ccccc3)nc2n1,0,0,0,0,0,-,-,-
c1ccc(Cn2nnnc2C(c2cccs2)N2CCc3ccccc3C2)cc1 (centres undefined),0,0,0,0,-12,0,0,32%
Cc1cccc(NC(=O)Nc2ccc(S(N)(=O)=O)cc2)c1,0,0,0,0,0,-,-,-
CCN(CCCn1c(SCC#N)nc2ccccc2c1=O)c1ccccc1,-9.3,0,0,0,-11,44%,0,28%
O=C(Oc1ccccc1)c1ccccc1OS(=O)(=O)c1ccccc1,0,0,0,0,-9.5,44%,0,34%
CN(C(=O)c1cccc(NC(=O)Cc2ccc(NC(=O)C3CCCN(C(=O)C4CC4)C3)cc2)c1)C1CCCCC1 (centres undefined),0,-,-,-,-,-,-,-
Cc1nc(N2CCCCC2C)c2c(C)c(C(=O)Nc3ccccc3C(F)(F)F)sc2n1 (centres undefined),0,0,9,0,-14,55%,0,42%
COc1ccc(/C=C2\SC(=S)N(CCC(=O)Nc3ccccc3C(=O)O)C2=O)cc1,0,0,0,0,0,0,0,0
COc1ccc(C(=O)Nc2cc3c(cc2N2CCCCC2)n(C)c(=O)n3C)cc1OC,0,0,0,0,0,-,-,-
CN(C)c1ccc(C2C3CCCc4ccccc4C3=NN2C)cc1 (centres undefined),0,0,0,0,0,0,0,0
Cc1ccc(C)c(C(=O)c2ccccc2NC(=O)c2ccccn2)c1,0,0,0,0,0,-,-,-
CCCOP(=O)(OCCC)C(Nc1ccc(C(=O)O)cc1)c1ccccc1 (centres undefined),0,0,0,0,0,-,-,-
O=C(N/N=C/C(Cl)=C/c1ccccc1)c1ccccc1F,0,0,0,0,0,-,-,-
Cc1cccnc1NC(=O)C1CCN(S(=O)(=O)c2c(C)noc2/C=C/c2ccco2)CC1,0,0,0,0,0,0,0,0
COc1ccccc1C(CC(=O)c1ccccc1)CC(=O)c1ccccc1,0,0,0,0,-8.6,30%,0,31%
CCOC(=O)CNc1ncc(C(F)(F)F)cc1Cl,0,0,0,0,0,-,-,-
CN1CCN(c2nc(-c3cccs3)nc3ccccc23)CC1,0,0,0,0,0,-,-,-
COc1ccccc1CNC(=O)[C@H](C)NC(=O)C1CCN(C(=O)[C@@H](N)CC(C)C)CC1,0,0,0,0,0,-,-,-
CN(CC(=O)Nc1cccc(F)c1)C(=O)/C=C/c1cn(Cc2ccccc2)nc1-c1cccnc1,0,0,0,0,0,-,-,-
O=[N+]([O-])c1ccc(S(=O)(=O)Nc2ccc3c(c2)OCCO3)cc1,0,0,0,0,-8.11,0,0,0
Cc1c(Cl)c([N+](=O)[O-])nn1Cc1ccc(C(=O)N/N=C\c2cccc(Br)c2)o1,0,0,0,0,-8.5,42%,0,27%
COc1ccc(OCCC(=O)OCC(=O)NCc2ccc(F)cc2)cc1,0,0,0,0,0,-,-,-
c1ccc(C[n+]2c(-c3ccccc3)csc2Nc2ccccc2)cc1,0,0,0,0,-8.7,35%,0,32%
O=C(Oc1ccc2[nH]cc(CCN3C(=O)c4ccccc4C3=O)c2c1)c1ccco1,0,0,0,0,-11,26%,0,0
Cc1cccc(N2CCN(S(=O)(=O)c3cccc4nonc34)CC2)c1C,0,0,0,0,0,-,-,-
CCOc1ccc(CN2CCN(c3ncnc4scc(-c5ccccc5)c34)CC2)cc1,0,0,0,0,0,-,-,-
Cc1occc1-c1nnc(SCC(=O)c2cc3ccccc3oc2=O)o1,0,0,0,0,0,-,-,-
O=C(c1ccc(Cl)cc1)C1CCCN(Cc2cccn2-c2cccnc2)C1 (centres undefined),0,0,0,0,0,-,-,-
Cc1cc(C)cc(-n2cc[nH]c2=S)c1,0,0,0,0,0,-,-,-

# Compound activity as filed in PubChem.
